In ChEMBL document CHEMBL1136968, “Structurally simple inhibitors of lanosterol 14alpha-demethylase are efficacious in a rodent model of acute Chagas disease” (J Med Chem, 2009):
The source made the active and inactive calls. The rule behind the calls is not given here.

Columns and labels:
[1] = system: Trypanosoma cruzi; test: Antitrypanosomal activity against Trypanosoma cruzi Tulahuen amastigotes in mouse 3T3 cells by beta-galactosidase reporter gene assay; type: functional, organism-based; conditions: NIH3T3
How it was run: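 Tulahuen strain (TCII lineage) grown as intracellular amastigotes in murine 3T3 fibroblasts in 96-well plates. EC50 determined from triplicate screens. Standard errors within assays stayed below 15%.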

[2] = Toxicity against mouse 3T3 cells by resazurin assay; type: cell-based; conditions: NIH3T3 cells
How it was run: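 Murine 3T3 fibroblasts screened separately from the parasites. Host-cell growth was quantified by resazurin read-out and EC50 determined.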

[3] = biological target: Sterol 14-alpha demethylase (Trypanosoma cruzi (strain CL Brener)) (UniProt Q7Z1V1); test: Binding affinity to Trypanosoma cruzi lanosterol 14-alpha-demethylase expressed in Escherichia coli assessed as enzyme spectral change by difference spectroscopy
[4] = biological target: Sterol 14-alpha demethylase (Trypanosoma cruzi (strain CL Brener), UniProt Q7Z1V1); test: Binding affinity to Trypanosoma cruzi lanosterol 14-alpha-demethylase expressed in Escherichia coli assessed as equilibrium dissociation constant for enzyme-inhibitor complex by difference spectroscopy
[5] = Cmax in Trypanosoma cruzi infected BALB/c mouse model of acute Chagas disease at 50 mg/kg, po administered as single dose; type: ADME, organism-based; design: dose 50 mg/kg, route oral; conditions: in vivo
How it was run: (§1)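 BALB/c females, 7–8 weeks, ~20 g, groups of three; single oral gavage at 50 mg/kg, given as a 10 mg/ml suspension in 20% (w/v) hydroxypropyl beta-cyclodextrin, 100 µL. Tail blood (40 µL) taken at timed intervals into heparinized capillaries. Plasma was separated, frozen and analysed later. Sampling ran to 5 hr. Values are averages from 3 mice.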

[6] = Tmax in Trypanosoma cruzi infected BALB/c mouse model of acute Chagas disease at 50 mg/kg, po administered as single dose; type: ADME, organism-based; design: dose 50 mg/kg, route oral; conditions: in vivo; how it was run: as §1
[7] = AUC (0 to 5 hrs) in Trypanosoma cruzi infected BALB/c mouse model of acute Chagas disease at 50 mg/kg, po administered as single dose; type: ADME, organism-based; design: dose 50 mg/kg, route oral; conditions: in vivo; how it was run: as §1
[8] = system: Trypanosoma cruzi; test: (§2) Antitrypanosomal activity against Trypanosoma cruzi Tulahuen infected BALB/c mouse model of acute Chagas disease assessed as parasitemia burden in blood at 50 mg/kg, po administered twice daily 7 days after parasite infection for 21 days measured 100 days postinfection by PCR assay relative to untreated control; type: functional, organism-based; design: dose 50 mg/kg
How it was run: (§3)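 BALB/c females, 7–8 weeks, infected subcutaneously with 1 × 10^4 Tulahuen trypomastigotes; all were parasitemic by day 7. Groups of 6 were dosed by oral gavage twice daily on days 7–27 in 20% (w/v) hydroxypropyl beta-cyclodextrin, 100 µL per dose; vehicle group as control. Parasitemia was counted in 5 µL tail blood over 50 high-power fields through day 97. At day 100, 200 µL whole blood was tested by PCR.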

[9] = system: Mus musculus; test: Toxicity in Trypanosoma cruzi Tulahuen infected BALB/c mouse model of acute Chagas disease assessed as incidence of side effects at 50 mg/kg, po administered twice daily 7 days after parasite infection for 21 days; type: organism-based; design: dose 50 mg/kg, route oral; conditions: in vivo; how it was run: as §3
[10] = system: Mus musculus; test: Toxicity in Trypanosoma cruzi Tulahuen infected BALB/c mouse model of acute Chagas disease assessed as mouse survival at 50 mg/kg, po administered twice daily 7 days after parasite infection for 21 days measured 100 days postinfection; type: organism-based; design: dose 50 mg/kg, route oral; conditions: in vivo, 2400 h
How it was run: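 Subcutaneous infection of female BALB/c mice (7–8 wk) with 1 × 10^4 Tulahuen trypomastigotes. Groups of 6 given oral gavage twice daily, days 7–27, in 20% (w/v) hydroxypropyl beta-cyclodextrin. Parasitemia followed by counting 50 high-power fields of 5 µL tail blood through day 97. Pre-morbid mice euthanized; survival and side effects recorded to termination at day 100.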

[11] = system: Trypanosoma cruzi; test: as §2, with “20” for “50”; type: functional, organism-based; design: dose 20 mg/kg
How it was run: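 Female BALB/c mice (7–8 wk) infected s.c. with 1 × 10^4 Tulahuen trypomastigotes; blood parasites seen by day 7. Groups of 6 dosed by oral gavage twice daily, days 7–27, in 20% (w/v) hydroxypropyl beta-cyclodextrin vehicle. Vehicle group as control. Mice sacrificed at day 100; 200 µL whole blood tested by PCR for T. cruzi; scored as positive mice per group.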

[12] = Terminal half life in mouse; type: ADME, organism-based; conditions: in vivo, read-out: beta t1/2 (converted)
[13] = Terminal half life in rat; type: ADME, organism-based; conditions: in vivo, read-out: beta t1/2 (converted)
[14] = Plasma concentration in mouse at 30 mg/kg, po after 1 hr; type: ADME, organism-based; design: dose 30 mg/kg, route oral
[15] = Half life in mouse at 30 mg/kg, po; type: ADME, organism-based; design: dose 30 mg/kg, route oral; conditions: in vivo
[16] = system: Trypanosoma cruzi; test: Antitrypanosomal activity against Trypanosoma cruzi infected mouse model of acute Chagas disease assessed as parasitemia burden in blood at 50 mg/kg, po administered twice daily for 14 days relative to untreated control; type: functional

Sequence of Sterol 14-alpha demethylase (Trypanosoma cruzi (strain CL Brener)) (Q7Z1V1 whole entry, looked up): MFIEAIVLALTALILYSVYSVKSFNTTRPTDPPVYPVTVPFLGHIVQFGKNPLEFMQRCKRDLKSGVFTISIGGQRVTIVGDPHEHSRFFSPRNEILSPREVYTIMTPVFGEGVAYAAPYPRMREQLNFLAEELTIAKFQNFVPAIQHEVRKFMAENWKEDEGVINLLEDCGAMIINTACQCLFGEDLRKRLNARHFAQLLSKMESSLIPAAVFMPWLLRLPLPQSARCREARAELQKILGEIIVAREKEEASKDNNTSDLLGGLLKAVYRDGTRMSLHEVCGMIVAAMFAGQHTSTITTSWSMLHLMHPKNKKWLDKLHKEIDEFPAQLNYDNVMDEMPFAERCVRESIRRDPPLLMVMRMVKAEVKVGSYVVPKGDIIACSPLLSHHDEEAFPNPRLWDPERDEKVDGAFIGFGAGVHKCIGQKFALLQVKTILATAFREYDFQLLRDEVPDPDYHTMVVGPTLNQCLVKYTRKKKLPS
Sequence of Sterol 14-alpha demethylase (Q7Z1V1 whole entry): as the sequence (Q7Z1V1 whole entry, looked up) above

Row | Structure (SMILES) | EC50 [1] | EC50 [2] | Activity [3] | Kd [4] | Cmax [5] | Tmax [6] | AUC(0-t) at 4 h [7] | Activity [8] | Activity [9] | Activity [10] | Activity [11] | half-life [12] | half-life [13] | concentration at 1 h [14] | half-life [15] | Activity [16]
1 | Nc1cc(-c2ccccc2)ccc1Cn1cncc1CNc1ccc(Cl)c(-c2ccccc2)c1 | 1.2 nM | > 1000 nM | Active | < 2200 nM | 2400 ng/mL | 0.8 h | 6300 ng·h/mL | inactive | Non-toxic | Non-toxic |  |  |  |  |  | 
2 | Nc1cc(-c2ccccc2)ccc1Cn1cncc1CNc1ccc(-c2nc3ccccc3s2)c(-c2ccccc2)c1 | 0.4 nM | > 1000 nM | Active | < 2200 nM | 7200 ng/mL | 1.7 h | 28700 ng·h/mL |  | Non-toxic | Non-toxic | Active |  |  |  |  | 
3 | CC[C@@H]([C@H](C)O)n1ncn(-c2ccc(N3CCN(c4ccc(OC[C@@H]5CO[C@@](Cn6cncn6)(c6ccc(F)cc6F)C5)cc4)CC3)cc2)c1=O [POSACONAZOLE] |  |  |  |  |  |  |  |  |  |  | Active | 7 h | 7 h |  |  | 
4 | c1ccc(-c2ccc(Cn3cncc3CNc3ccc(-c4nc5ccccc5s4)c(-c4ccccc4)c3)cc2)cc1 | 7 nM | > 1000 nM |  |  |  |  |  |  |  |  |  |  |  | 16 µM | 4 h | 1%
